Measured values taken from paper PMC7847313 (Journal of natural products, 2018).
Read-outs that look alike come from different tables or passages of the source. *1 amine or outer side, *2 acyl side, *3 side chain or, on linkers, in order; H or OH if unused. Where a SMILES comes first, the peptide text is derived from it. Bridges are numbered along the chain shown (N, C = ends). [ ]: non-standard residue; d: D form. The star is where a group is joined. Ahp(3S,6R)alloIle = CC[C@@H](C)[C@@H](C(=O)[*:2])N1C(=O)[C@@H](N[*:1])CC[C@H]1O; Propanoyl(2R-OMe,3-OSO3H) = CO[C@H](COS(=O)(=O)O)C(=O)*; NMeTyr(3-Br,OMe) = CN[C@@H](Cc1ccc(OC)c(Br)c1)C(=O)O; Cit = NC(=O)NCCC[C@H](N)C(=O)O; Butyryl = CCCC(=O)*

What was measured:
chymotrypsin [1] = target: T1, chymotrypsin (Bos taurus, UniProt P00766); assay: Chymotrypsin assay; format: biochemical
Method in brief: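 Enzyme (4 units/mL, in cold 1 mM HCl) and BTEE (1.18 mM) in 80 mM Tris-HCl, pH 7.8, made fresh. BTEE, buffer, CaCl2 and test compound (MeOH dilution series; MeOH blank) were equilibrated at 25 °C, then enzyme added last. A256 followed continuously: 3 min uninhibited, 30 s intervals with inhibitor. Activity in BTEE units/mL; IC50 by nonlinear regression.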

[2] = cited from earlier work
[3] = tested on: Vibrio cholerae secreted serine protease activity; settings: as low as in cultures of T2S mutants, averaged; cited from earlier work
[4] = tested on: NCI-H460 lung cancer cells; settings: cited from earlier work
[5] = tested on: neuro-2a neuroblastoma cells; settings: read-out: IC50 neuro-2a neuroblastoma cells; cited from earlier work
chymotrypsin [6] = target: T1, chymotrypsin; settings: cited from earlier work

## CC[C@@H](C)[C@H]1C(=O)N(C)[C@@H](Cc2ccc(OC)c(Br)c2)C(=O)N[C@@H]([C@@H](C)CC)C(=O)O[C@H](C)[C@H](NC(=O)[C@H](NC(=O)[C@H](O)COS(=O)(=O)O)C(C)C)C(=O)N[C@@H](CCCCN)C(=O)N[C@H]2CC[C@@H](O)N1C2=O [Jizanpeptin A (1), Jizanpeptin A]
Chymotrypsin [1]
  IC50: > 10 µM

## CC[C@@H](C)[C@H]1C(=O)N(C)[C@@H](Cc2ccc(OC)c(Br)c2)C(=O)N[C@@H]([C@@H](C)CC)C(=O)O[C@H](C)[C@H](NC(=O)[C@H](NC(=O)[C@@H](COS(=O)(=O)O)OC)C(C)C)C(=O)N[C@@H](CCCCN)C(=O)N[C@H]2CC[C@@H](O)N1C2=O [Jizanpeptin B (2), Jizanpeptin B]
Chymotrypsin [1]
  IC50: > 10 µM

## CC[C@@H](C)[C@H]1C(=O)N(C)[C@@H](Cc2ccc(OC)c(Br)c2)C(=O)N[C@@H]([C@@H](C)CC)C(=O)O[C@H](C)[C@H](NC(=O)[C@@H](NC(=O)[C@@H](COS(=O)(=O)O)OC)C(C)C)C(=O)N[C@@H](CCCCN)C(=O)N[C@H]2CC[C@@H](O)N1C2=O [Jizanpeptin C (3), Jizanpeptin C]
Chymotrypsin [1]; standardized assay conditions, up to 10 μM
  efficacy as a chymotrypsin inhibitor: full efficacy

## CC[C@@H](C)[C@H]1C(=O)N(C)[C@@H](Cc2ccc(OC)c(Br)c2)C(=O)N[C@@H]([C@@H](C)CC)C(=O)O[C@H](C)[C@H](NC(=O)[C@@H](NC(=O)[C@@H](COS(=O)(=O)O)OC)[C@@H](C)CC)C(=O)N[C@@H](CCCCN)C(=O)N[C@H]2CC[C@@H](O)N1C2=O [Jizanpeptin D (4), Jizanpeptin D] ({Propanoyl(2R-OMe,3-OSO3H)}-ITK[Ahp(3S,6R)alloIle][NMeTyr(3-Br,OMe)]I; ester 2-C)
Chymotrypsin [1]
  IC50: > 10 µM

## CC[C@@H](C)[C@H]1C(=O)N(C)[C@@H](Cc2ccc(OC)c(Br)c2)C(=O)N[C@@H]([C@@H](C)CC)C(=O)O[C@H](C)[C@H](NC(=O)[C@H](NC(=O)[C@@H](COS(=O)(=O)O)OC)C(C)C)C(=O)N[C@@H](CCCNC(=N)N)C(=O)N[C@H]2CC[C@@H](O)N1C2=O [Jizanpeptin E (5), Jizanpeptin E]
Chymotrypsin [1]
  IC50: > 10 µM

## C/C=C1/NC(=O)C(NC(=O)C(NC(=O)C(CO)OC)C(C)C)C(C)OC(=O)C(C(C)C)NC(=O)C(Cc2ccccc2)N(C)C(=O)C(Cc2ccccc2)N2C(=O)C(CCC2O)NC1=O (stereo not drawn) [dolastatin 13]
[2]; terminal Gac
  cytotoxicity: nanomolar cytotoxicity

## CC(=O)N[C@@H](CC(C)C)C(=O)N[C@@H](CC(C)C)C(=O)N[C@H](C=O)CCCNC(=N)N [leupeptin]
[3]
  reduction in fluorescence, positive control: 93%

## C/C=C1\NC(=O)[C@@H](NC(=O)[C@H](CCc2ccc(O)cc2)NC(=O)[C@H](C)NC(=O)[C@H](O)COS(=O)(=O)O)[C@@H](C)OC(=O)[C@H](C(C)C)NC(=O)[C@H](Cc2ccc(O)cc2)N(C)C(=O)[C@H](Cc2ccccc2)N2C(=O)[C@H](CC[C@H]2O)NC1=O [lyngbyastatin 4]
[2]; terminal Gac-sulfate
  cytotoxicity: no cytotoxicity

## CCCC(=O)N[C@H](CCC(N)=O)C(=O)N[C@@H]1C(=O)N[C@@H](CCCNC(N)=O)C(=O)N[C@H]2CC[C@@H](O)N(C2=O)[C@@H]([C@H](C)CC)C(=O)N(C)[C@@H](Cc2ccc(OC)c(Br)c2)C(=O)N[C@@H](C(C)C)C(=O)O[C@@H]1C [symplocamide A] (Butyryl-[dQ]T[Cit][Ahp(3S,6R)alloIle][NMeTyr(3-Br,OMe)]V; ester 2-C)
[4]
  cytotoxicity to NCI-H460 lung cancer cells: remarkably cytotoxic
[4]; read-out: IC50 NCI-H460 lung cancer cells
  IC50: 0.04 µM
[5]
  IC50: 0.029 µM
Chymotrypsin [6]
  selectivity chymotrypsin over trypsin: greater selectivity for chymotrypsin over trypsin
